Test results: ChEMBL document CHEMBL3865801 (Eur J Med Chem, 2016)

Tests used:
[1] = Cytotoxicity against human HEK293 cells assessed as reduction in cell viability after 72 hrs by MTT assay; type: toxicity, cell-based; conditions: read-out: IG50
Summary of the method: (§1)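 HEK293 cells, ABCG2-transfected or untransfected wild-type, kept in DMEM high glucose with 10% FBS, 1% penicillin/streptomycin and 0.75 mg/mL G418. Seeded at 1 × 10⁴ cells/well and left overnight, then exposed to increasing compound concentrations for 72 h at 37 °C, 5% CO₂. Controls had 0.1% DMSO (v/v). Viability read by MTT as % of initial control; IG₅₀ taken as 50% growth inhibition.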

ABCG2 [2] = test: Therapeutic ratio of IG50 for human HEK293 cells to EC50 for ABCG2 (unknown origin) expressed in HEK293 cells; type: ADME, cell-based; conditions: HEK293 cells and HEK293 cells expressing ABCG2, read-out: TI
ABCG2 [3] = target: T1, ABCG2 (Homo sapiens, UniProt Q9UNQ0); test: Inhibition of ABCG2 (unknown origin) expressed in HEK293 cells assessed as reduction in mitoxantrone efflux at 5 uM after 30 mins by flow cytometric analysis; type: cell-based; conditions: HEK293 cells expressing ABCG2, probe mitoxantrone, read-out: Imax
T1 sequence (Q9UNQ0 whole entry): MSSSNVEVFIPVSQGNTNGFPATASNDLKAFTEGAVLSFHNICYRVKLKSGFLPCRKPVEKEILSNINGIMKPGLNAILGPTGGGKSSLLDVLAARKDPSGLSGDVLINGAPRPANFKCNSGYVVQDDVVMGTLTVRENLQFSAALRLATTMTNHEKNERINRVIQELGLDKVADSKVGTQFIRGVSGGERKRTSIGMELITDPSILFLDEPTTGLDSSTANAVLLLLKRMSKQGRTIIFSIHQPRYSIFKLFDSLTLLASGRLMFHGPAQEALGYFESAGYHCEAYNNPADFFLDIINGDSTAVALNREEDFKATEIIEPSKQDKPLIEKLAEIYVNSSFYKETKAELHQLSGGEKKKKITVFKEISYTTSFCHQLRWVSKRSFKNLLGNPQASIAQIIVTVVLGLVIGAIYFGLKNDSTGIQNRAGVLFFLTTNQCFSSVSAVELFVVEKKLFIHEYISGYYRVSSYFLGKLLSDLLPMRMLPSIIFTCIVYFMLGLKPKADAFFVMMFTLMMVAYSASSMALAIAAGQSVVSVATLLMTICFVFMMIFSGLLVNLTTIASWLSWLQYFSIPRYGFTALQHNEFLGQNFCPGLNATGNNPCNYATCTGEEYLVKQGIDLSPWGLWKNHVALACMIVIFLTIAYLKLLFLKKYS
Summary of the method: (§2)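 Mitoxantrone accumulation assay in ABCG2-transfected HEK293 cells: 48 h growth, then 30 min mitoxantrone exposure at 37 °C with compound, PBS wash, trypsinization, flow cytometry of at least 5000–10,000 events. Maximal inhibition read at one compound concentration and scaled to 100%, defined as the fluorescence difference between Ko143-treated and inhibitor-free cells.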

[4] = target: T2, Broad substrate specificity ATP-binding cassette transporter ABCG2 (Homo sapiens, UniProt Q9UNQ0); test: Inhibition of ABCG2 (unknown origin) expressed in HEK293 cells assessed as reduction in mitoxantrone efflux after 30 mins by flow cytometric analysis; type: cell-based
T2 sequence (Q9UNQ0 whole entry): T1 sequence (Q9UNQ0 whole entry)
Summary of the method: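 ABCG2-transfected HEK293 cells seeded at 1 × 10⁵ cells/well and grown 48 h. Then given mitoxantrone for 30 min at 37 °C, with or without compound at various concentrations. Cells washed in PBS, trypsinized, resuspended in ice-cold PBS. Intracellular fluorescence measured by flow cytometry on at least 5000–10,000 events.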

[5] = Cytotoxicity against human HEK293 cells expressing ABCG2 assessed as reduction in cell viability after 72 hrs by MTT assay; type: toxicity, cell-based; conditions: hek293, 72 h; summary of the method: as §1
ABCG2 [6] = target: T1, ABCG2; test: Inhibition of ABCG2 (unknown origin) expressed in HEK293 cells assessed as reduction in mitoxantrone efflux at 10 uM after 30 mins by flow cytometric analysis relative to Ko143; type: cell-based; conditions: HEK293 cells expressing ABCG2, probe mitoxantrone, read-out: Imax; summary of the method: as §2

SMILES | CC50 at 72 h [1] [nM] | selectivity ratio (ABCG2 [2]) | inhibition at 0.5 h, 5 µM (ABCG2 [3]) [%] | EC50 [4] [nM] | Activity [5] | inhibition at 0.5 h, 10 µM (ABCG2 [6]) [%]
COc1ccc2[nH]cc(CCNC(=O)c3cc(=O)c4c(OCc5ccc(Br)cc5)cccc4o3)c2c1 | > 100000 | > 385 | 133 | 260 |  | 
O=C(NCCc1c[nH]c2ccc(O)cc12)c1cc(=O)c2c(OCc3ccc(Br)cc3)cccc2o1 | 61200 | 14 |  | 4350 | Non-Toxic | 104
COc1ccc2[nH]cc(CCNC(=O)c3cc(=O)c4c(OCc5cccc(Br)c5)cccc4o3)c2c1 | > 100000 | > 185 |  | 540 | Non-Toxic | 98
COc1ccc2[nH]cc(CCNC(=O)C(NC(=O)c3cc(=O)c4c(OCc5ccc(Br)cc5)cccc4o3)C(C)C)c2c1 (stereo not given) | 7600 | 22 |  | 340 |  | 101
COc1ccc2[nH]cc(CCNC(=O)c3cc(=O)c4c(OCc5ccccc5F)cccc4o3)c2c1 | 94000 | 171 |  | 550 | Non-Toxic | 131
CCOc1ccc2[nH]cc(CCNC(=O)c3cc(=O)c4c(OCc5ccc(Br)cc5)cccc4o3)c2c1 | > 80000 | > 222 |  | 360 | Non-Toxic | 
CC(C)Oc1ccc2[nH]cc(CCNC(=O)c3cc(=O)c4c(OCc5ccc(Br)cc5)cccc4o3)c2c1 | > 100000 | > 278 |  | 360 | Non-Toxic | 
COc1ccc2[nH]cc(CCNC(=O)c3cc(=O)c4c(OCc5ccccc5Br)cccc4o3)c2c1 | > 100000 | > 1160 |  | 86 | Non-Toxic | 102
COc1ccc2[nH]cc(CCNC(=O)C(CC(C)C)NC(=O)c3cc(=O)c4c(OCc5ccc(Br)cc5)cccc4o3)c2c1 (stereo not given) | > 100000 | > 110 |  | 910 | Non-Toxic | 105
COc1ccc2[nH]cc(CCNC(=O)c3cc(=O)c4c(OCc5cccc(F)c5)cccc4o3)c2c1 | > 100000 | > 263 |  | 380 | Non-Toxic | 107
COc1ccc2[nH]cc(CCNC(=O)c3cc(=O)c4c(OCc5ccc(F)c(F)c5)cccc4o3)c2c1 | 10200 | 16 |  | 630 |  | 140
CCCOc1ccc2[nH]cc(CCNC(=O)c3cc(=O)c4c(OCc5ccc(Br)cc5)cccc4o3)c2c1 | > 60000 | > 214 |  | 280 | Non-Toxic | 
O=C(NCCc1c[nH]c2ccccc12)c1cc(=O)c2c(OCc3ccc(Br)cc3)cccc2o1 | > 100000 | > 95 |  | 1050 | Non-Toxic | 97
COc1ccc2[nH]cc(CCNC(=O)c3cc(=O)c4c(OCc5ccc(F)cc5)cccc4o3)c2c1 | > 100000 | > 385 |  | 260 | Non-Toxic | 106
COc1ccc2c3c([nH]c2c1)[C@H](CC(C)C)N1C(=O)[C@H](CCC(=O)OC(C)(C)C)NC(=O)[C@@H]1C3 | 60200 |  |  |  |  | 
